pEC50: −log10 of the molar value. The source made the active and inactive calls. The rule behind the calls is not given here.
Tests used:
[1] = Half life in dog at 20 mg/kg, po; type: ADME, organism-based, Canis lupus familiaris; parameters: dose 20 mg/kg, route oral; conditions: in vivo
[2] = AUC in dog at 20 mg/kg, po; type: ADME, organism-based, Canis lupus familiaris; parameters: dose 20 mg/kg, route oral; conditions: plasma
[3] = Plasma concentration in dog at 20 mg/kg, po after 12 hrs; type: ADME, organism-based, Canis lupus familiaris; parameters: dose 20 mg/kg, route oral
[4] = Bioavailability in dog at 20 mg/kg, po; type: ADME, organism-based, Canis lupus familiaris; conditions: in vivo
Method in brief: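 Dogs given 10 mg/kg i.v. or 20 mg/kg p.o., n = 3 per time point. Plasma sampled predose through 24 h. Bioavailability = (oral AUC0-∞/intravenous AUC0-∞) × 100.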

[5] = system: Human immunodeficiency virus 2; test: Inhibition of HIV2(NIH-Z) isolate; type: functional, organism-based
Method in brief: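 HeLa-JC53-LTR-Luci cells (HIV-1 LTR-driven luciferase) infected with HIV-2 at MOI 0.03, with 1:4 serial compound dilutions (final DMSO 0.2%, 2% FBS medium). Incubated 48 h at 37°C in 5% CO2. Luciferase chemiluminescence read-out.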

Hepatitis B virus = test: Inhibition of hepatitis B virus replication; type: functional, organism-based
Hepatitis C virus = test: Inhibition of hepatitis C virus replication; type: functional, organism-based; conditions: Hepacivirus hominis
[6] = system: Human immunodeficiency virus 1; test: Inhibition of wild type clade B HIV1 NL4-3; type: functional, organism-based
Method in brief: (§1)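 Single-round assay in HeLa-JC53 cells (15,000/well) using VSV-G-pseudotyped pNL4-3.Luc.R−E−-derived virus at MOI 0.03. Compounds serially diluted 1:4 in DMSO then medium (2% FBS; final DMSO 0.2%). Incubated 48 h at 37°C in 5% CO2. Luciferase chemiluminescence read-out; EC50 determined.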

[7] = system: Human immunodeficiency virus 1; test: Inhibition of non-B HIV1 isolates (clades A, AC, C, D and F); type: functional, organism-based
[8] = molecular target: DNA polymerase beta (Homo sapiens) (UniProt P06746); test: Inhibition of human DNA polymerase beta upto 45 uM
[9] = system: Human immunodeficiency virus 1; test: Antiviral activity against HIV1 isolate with RT V106I mutation in Hela-JC-53 cells; type: functional
[10] = system: Human immunodeficiency virus 1; test: Antiviral activity against HIV1 isolate with RT D123G mutation in Hela-JC-53 cells; type: functional
[11] = Plasma concentration in dog at 10 mg/kg, iv after 12 hrs; type: ADME, organism-based, Canis lupus familiaris; parameters: dose 10 mg/kg, route intravenous
[12] = Tmax in dog at 20 mg/kg, po; type: ADME, organism-based, Canis lupus familiaris; parameters: dose 20 mg/kg, route oral; conditions: in vivo
[13] = system: Human immunodeficiency virus 1; test: Antiviral activity against wild type HIV1 NL4-3 in Hela-JC53 cells in the presence of 30% human serum after 48 hrs; type: functional, organism-based; conditions: Human immunodeficiency virus 1, NL4-3, Hela-JC53, 48 h
Method in brief: (§2)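 HeLa-JC53 cells (1.5 × 10^4) infected with VSV-G-pseudotyped NL4-3.Luci.R−E− reporter virus at MOI 0.03, with 1:4 serial compound dilutions. Heat-inactivated human serum added to final 0–50% on a basal 2% FBS medium. Incubated 48 h at 37°C in 5% CO2. Luciferase read-out; EC50 by nonlinear regression.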

[14] = system: Human immunodeficiency virus 1; test: Antiviral activity against wild type HIV1 NL4-3 in Hela-JC53 cells in the presence of 20% human serum after 48 hrs; type: functional, organism-based; conditions: Human immunodeficiency virus 1, NL4-3, Hela-JC53, 48 h; method in brief: as §2
[15] = system: Human immunodeficiency virus 1; test: Antiviral activity against wild type HIV1 NL4-3 in Hela-JC53 cells after 48 hrs; type: functional, organism-based; conditions: Human immunodeficiency virus 1, NL4-3, Hela-JC53, 48 h; method in brief: as §1
[16] = system: Human immunodeficiency virus 1; test: Antiviral activity against HIV1 isolate V106I-Y188L mutant; type: functional, organism-based
[17] = system: Human immunodeficiency virus 1; test: Antiviral activity against HIV1 isolate with RT G190A mutation; type: functional, organism-based
Method in brief: (§3)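 VSV-G-pseudotyped pNL4-3.Luc.R−E− molecular clones carrying the RT mutations, single-round infection of HeLa-JC53 cells (15,000/well) at MOI 0.03. Compounds serially diluted 1:4 in DMSO then in phenol red-free DMEM with 2% FBS, final DMSO 0.2%. Incubated 48 h at 37°C, 5% CO2. Luciferase read-out by chemiluminescence gives the EC50. Fold change is relative to wt virus, mean of two tests.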

[18] = system: Human immunodeficiency virus 1; test: Antiviral activity against HIV1 isolate with RT K103N-Y188L mutation; type: functional, organism-based; method in brief: as §3
[19] = system: Human immunodeficiency virus 1; test: Antiviral activity against HIV1 isolate with RT K103N-G190A mutation; type: functional, organism-based; method in brief: as §3
[20] = system: Human immunodeficiency virus 1; test: Antiviral activity against HIV1 isolate with RT Y181C mutation; type: functional, organism-based; method in brief: as §3
[21] = system: Human immunodeficiency virus 1; test: Antiviral activity against wild type HIV1; type: functional, organism-based
[22] = system: Human immunodeficiency virus 1; test: Antiviral activity against HIV1 isolate with RT F227L mutation in Hela-JC-53 cells; type: functional
[23] = system: Human immunodeficiency virus 1; test: Antiviral activity against HIV1 isolate with RT T369I mutation in Hela-JC-53 cells; type: functional
[24] = system: Human immunodeficiency virus 1; test: Antiviral activity against HIV1 isolate with RT V106I, Y181C, F227L, T369I mutation in Hela-JC-53 cells; type: functional
[25] = system: Human immunodeficiency virus 1; test: Antiviral activity against HIV1 isolate with RT V106I, D123G, Y181C, F227L, T369I mutation in Hela-JC-53 cells; type: functional
[26] = system: Human immunodeficiency virus 1; test: Antiviral activity against HIV1 NL4-3 with Y188L mutation in Hela-JC53 cells after 48 hrs; type: functional, organism-based; conditions: Human immunodeficiency virus 1, NL4-3, Hela-JC53, 48 h
Method in brief: (§4)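 VSV-G-pseudotyped Y188L NL4-3.Luci.R−E− virus (MOI 0.03) infecting HeLa-JC53 cells (1.5 × 10^4) in phenol red-free DMEM with 2% FBS. Serially diluted compound was added, then heat-inactivated human serum at final 0, 5, 10, 20, 30, 40 or 50%. Cultures ran 48 h at 37°C in 5% CO2, read by Bright-Glo luciferase chemiluminescence. EC50 was taken by nonlinear regression.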

[27] = system: Human immunodeficiency virus 1; test: Antiviral activity against HIV1 NL4-3 with Y188L mutation in Hela-JC53 cells in the presence of 20% human serum after 48 hrs; type: functional, organism-based; conditions: Human immunodeficiency virus 1, NL4-3, Hela-JC53, 48 h; method in brief: as §4
[28] = system: Human immunodeficiency virus 1; test: Antiviral activity against HIV1 NL4-3 with Y188L mutation in Hela-JC53 cells in the presence of 40% human serum after 48 hrs; type: functional, organism-based; conditions: Human immunodeficiency virus 1, NL4-3, Hela-JC53, 48 h; method in brief: as §4
[29] = system: Human immunodeficiency virus 1; test: Antiviral activity against HIV1 NL4-3 with Y188L mutation in Hela-JC53 cells in the presence of 50% human serum after 48 hrs; type: functional, organism-based; conditions: Human immunodeficiency virus 1, NL4-3, Hela-JC53, 48 h; method in brief: as §4
[30] = Tmax in dog at 10 mg/kg, iv; type: ADME, organism-based, Canis lupus familiaris; parameters: dose 10 mg/kg, route intravenous; conditions: in vivo
[31] = Cmax in dog at 10 mg/kg, iv; type: ADME, organism-based, Canis lupus familiaris; parameters: dose 10 mg/kg, route intravenous; conditions: in vivo
[32] = AUC in dog at 10 mg/kg, iv; type: ADME, organism-based, Canis lupus familiaris; parameters: dose 10 mg/kg, route intravenous; conditions: plasma
[33] = system: Human immunodeficiency virus 1; test: Antiviral activity against HIV1 isolate with RT K103N-P225H mutation; type: functional, organism-based; method in brief: as §3
[34] = system: Human immunodeficiency virus 1; test: Antiviral activity against HIV1 isolate with RT K103N-K101Q mutation; type: functional, organism-based; method in brief: as §3
[35] = system: Human immunodeficiency virus 1; test: Antiviral activity against HIV1 isolate with RT G190S mutation; type: functional, organism-based; method in brief: as §3
[36] = system: Human immunodeficiency virus 1; test: Antiviral activity against HIV1 isolate with RT 103N, 238N mutation relative to wild type; type: functional
Method in brief: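 Mutant RT clones built in pNL4-3.Luc.R−E− reporter, VSV-G-pseudotyped, single-round infection of HeLa-JC53 cells (15,000/well, MOI 0.03) with 1:4 serial compound dilutions in DMEM (phenol red-free), 2% FBS, 0.2% final DMSO; 48 h at 37°C, 5% CO2; luciferase chemiluminescence read-out. Fold change in EC50 relative to wild-type virus; mean of two tests.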

[37] = system: Human immunodeficiency virus 1; test: Antiviral activity against HIV1 isolate with RT 103N, 190A mutation relative to wild type; type: functional

Structure (SMILES): NS(=O)(=O)c1ccc(NC(=O)CSc2nnc(Br)n2-c2ccc(C3CC3)c3ccccc23)c(Cl)c1
- half-life [1]: 3.36 h
- AUC [2]: 19600 ng·h/mL
- concentration at 12 h [3]: 742 ng/mL
- bioavailability [4]: 47.1%
- Activity [5]: inactive
- Activity (Hepatitis B virus): inactive
- Activity (Hepatitis C virus): inactive
- Activity [6]: Active
- Activity [7]: Active
- Activity [8]: inactive
- Fold change [9]: 1
- Fold change [10]: 1
- concentration at 12 h [11]: 283 ng/mL
- Tmax [12]: 5.3 h
- pEC50 [13]: 8.07
- pEC50 [14]: 8.15
- pEC50 [15]: 9.22
- pEC50 [16]: 8.64
- pEC50 [17]: 9.72
- pEC50 [18]: 8.97
- pEC50 [19]: 9.49
- pEC50 [20]: 9.64
- pEC50 [21]: 9.85
- Fold change [22]: 0.7
- Fold change [23]: 1.3
- Fold change [24]: 111.9
- Fold change [25]: 31.2
- pEC50 [26]: 8.43
- pEC50 [27]: 7.36
- pEC50 [28]: 7.27
- pEC50 [29]: 7.10
- Tmax [30]: 0.28 h
- Cmax [31]: 4420 ng/mL
- AUC [32]: 20900 ng·h/mL
- pEC50 [33]: 9.89
- pEC50 [34]: 9.82
- pEC50 [35]: 9.64

Structure (SMILES): Cc1ccnc2c1NC(=O)c1cccnc1N2C1CC1 [NEVIRAPINE]
- Fold change [36]: >100
- Fold change [37]: >100
